Activity calls are given as the source filed them. The calls are words filed in the database; no cut-off is given here.
Experiments:
Mus musculus = experiment: Antiinflammatory activity in DBA/1 mouse collagen-induced arthritis model assessed as reduction of disease incidence at 50 ug/kg, sc administered 2 days prior to collagen challenge continued till day 21 post collagen challenge; type: functional, organism-based
Method in brief: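 Collagen-induced arthritis mice were dosed subcutaneously (1 μg/dose) or given PBS on days −2, 0 and 21. Arthritis was scored clinically and hind paw width measured. Incidence was the % of mice with severity score ≥2 (cumulative) or ≥4 (high score). Results are mean ± SEM. Scores n = 13 per group, pooled from two experiments; paw width n = 7, from a single experiment.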

[1] = Cytotoxicity against CpG-stimulated BALB/c mouse BMDM assessed as loss of cell viability at 5 ug/mL preincubated for 18 hrs followed by CpG challenge measured after 24 hrs by 7-AAD staining-based flow cytometric analysis
Method in brief: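 BALB/c bone marrow macrophages (2 × 10^5/well) were rested 24 h in complete RPMI, then given 5 μg/mL compound for 18 h. Cells were stained with 7-AAD for 10 min on ice and the dead fraction read by flow cytometry. One experiment is representative of two.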

[2] = molecular target: T1, Toll-like receptor 4 (Mus musculus) (UniProt Q9QUK6); experiment: Inhibition of TLR4 in ovalbumin pulsed BALB/c mouse BMDC co-cultured with DO-11.10 CD4+ T cells assessed as reduction of LPS-induced IL-17 production at 5 ug/mL after 3 days by ELISA; type: cell-based; details: T-cell
T1 sequence (whole entry): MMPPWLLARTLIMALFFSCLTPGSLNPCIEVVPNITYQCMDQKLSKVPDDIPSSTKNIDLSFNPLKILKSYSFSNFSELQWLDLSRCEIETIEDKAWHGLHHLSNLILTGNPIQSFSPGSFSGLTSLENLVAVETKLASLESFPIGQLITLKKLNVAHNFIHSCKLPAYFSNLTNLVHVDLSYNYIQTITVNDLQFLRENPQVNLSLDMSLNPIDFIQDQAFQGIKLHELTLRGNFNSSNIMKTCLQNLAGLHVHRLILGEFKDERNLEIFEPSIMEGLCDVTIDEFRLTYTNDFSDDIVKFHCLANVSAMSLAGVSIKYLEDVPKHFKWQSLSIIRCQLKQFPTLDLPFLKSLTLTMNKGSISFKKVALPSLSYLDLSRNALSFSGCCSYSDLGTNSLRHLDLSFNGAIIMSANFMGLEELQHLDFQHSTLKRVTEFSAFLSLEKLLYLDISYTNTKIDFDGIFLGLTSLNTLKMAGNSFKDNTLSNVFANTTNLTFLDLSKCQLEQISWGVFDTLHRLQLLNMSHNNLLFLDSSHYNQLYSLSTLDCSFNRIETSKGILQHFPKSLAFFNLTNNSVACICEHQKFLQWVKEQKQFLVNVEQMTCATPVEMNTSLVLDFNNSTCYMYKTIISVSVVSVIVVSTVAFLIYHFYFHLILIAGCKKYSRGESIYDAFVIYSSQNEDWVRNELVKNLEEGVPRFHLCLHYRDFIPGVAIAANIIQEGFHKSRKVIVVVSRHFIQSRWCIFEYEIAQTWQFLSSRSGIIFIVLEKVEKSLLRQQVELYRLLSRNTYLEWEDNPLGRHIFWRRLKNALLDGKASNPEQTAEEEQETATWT
Method in brief: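 BALB/c bone marrow DCs ± compound (5 μg/mL) were treated ± S. minnesota LPS and pulsed with OVA peptide (0–300 nM). They were cocultured 3 days with naive CD4+CD62L+ DO.11.10 T cells, and IL-17A was measured by ELISA. Values are mean ± SD of duplicates from two experiments.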

[3] = Cytotoxicity against mouse BMDC assessed as reduction in cell viability
[4] = molecular target: T2, Toll-like receptor 9 (Mus musculus) (UniProt Q9EQU3); experiment: Inhibition of TLR9-mediated NFkappaB p65 activation in CpG-stimulated BALB/c mouse BMDM at 5 ug/ml preincubated for 18 hrs followed by CpG challenge measured after 1 hr by TransAM ELISA
T2 sequence (whole entry): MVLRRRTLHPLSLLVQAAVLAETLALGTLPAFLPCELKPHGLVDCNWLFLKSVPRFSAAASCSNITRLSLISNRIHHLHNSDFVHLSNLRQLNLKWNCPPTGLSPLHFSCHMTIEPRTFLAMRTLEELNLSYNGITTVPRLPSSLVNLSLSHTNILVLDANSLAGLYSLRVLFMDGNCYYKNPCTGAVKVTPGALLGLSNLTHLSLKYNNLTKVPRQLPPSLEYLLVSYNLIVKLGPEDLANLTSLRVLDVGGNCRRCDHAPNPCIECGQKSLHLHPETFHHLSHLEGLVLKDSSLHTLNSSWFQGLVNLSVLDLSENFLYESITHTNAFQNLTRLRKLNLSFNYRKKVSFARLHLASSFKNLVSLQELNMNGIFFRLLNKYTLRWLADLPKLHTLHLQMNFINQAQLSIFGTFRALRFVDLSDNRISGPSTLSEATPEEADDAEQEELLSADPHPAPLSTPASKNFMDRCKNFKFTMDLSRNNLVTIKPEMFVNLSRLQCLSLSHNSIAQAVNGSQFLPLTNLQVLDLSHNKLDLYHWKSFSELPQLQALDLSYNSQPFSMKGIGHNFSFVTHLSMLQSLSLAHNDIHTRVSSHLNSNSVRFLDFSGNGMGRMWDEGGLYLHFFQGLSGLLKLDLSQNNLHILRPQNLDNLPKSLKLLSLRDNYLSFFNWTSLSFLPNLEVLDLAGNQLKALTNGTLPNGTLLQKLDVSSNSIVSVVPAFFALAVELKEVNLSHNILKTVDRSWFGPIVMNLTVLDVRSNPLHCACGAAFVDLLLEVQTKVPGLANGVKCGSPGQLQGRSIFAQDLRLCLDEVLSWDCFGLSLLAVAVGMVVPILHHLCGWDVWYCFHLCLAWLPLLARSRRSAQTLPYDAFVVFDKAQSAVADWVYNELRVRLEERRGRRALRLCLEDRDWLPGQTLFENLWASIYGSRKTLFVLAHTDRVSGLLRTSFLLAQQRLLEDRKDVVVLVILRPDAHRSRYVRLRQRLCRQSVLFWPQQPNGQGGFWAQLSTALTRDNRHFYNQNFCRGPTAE
Method in brief: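 Bone marrow macrophages (4 × 10^6/well) had their medium changed after 24 h, were pretreated with compounds at 5 μg/mL for 18 h, then stimulated for 1 h with 100 ng/mL LPS, 10 ng/mL BLP or 1 μM CpG. Activated NFκB p65 in nuclear extracts was measured by TransAM ELISA in duplicate.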

[5] = molecular target: T1, Toll-like receptor 4 (Mus musculus); experiment: Inhibition of TLR4 in ovalbumin pulsed C57BL/6 mouse BMDC co-cultured with OT-2 CD4+ T cells assessed as reduction of LPS-induced IL-17 production at 5 ug/mL after 3 days by ELISA; type: cell-based; details: T-cell
Method in brief: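 C57BL/6 bone marrow DCs ± compound (5 μg/mL) were treated ± LPS, pulsed with OVA peptide, and cocultured 3 days with naive OT-II CD4+ T cells. IL-17A was measured by ELISA. Responses were normalized to the LPS response at 10, 100 and 300 nM OVA. Values are mean ± SEM, pooled from four experiments.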

SMILES: CN(C)CCS(=O)(=O)Cc1ccc(Br)cc1
- Activity (Mus musculus): Active
- Activity [1]: Non-toxic
- inhibition [2]: Active
- Activity [3]: Non-toxic
- inhibition [4]: Active
- inhibition [5]: Active

From ChEMBL document CHEMBL3108700, “Designing anti-inflammatory drugs from parasitic worms: a synthetic small molecule analogue of the Acanthocheilonema viteae product ES-62 prevents development of collagen-induced arthritis” (J Med Chem, 2013)
